MT stabilize HCS: microtubule stabilizers in HeLa cells, primary screen, imaging, high-content imaging; HeLa tubulin immunostaining HCS, 24 h; share of cells brighter than vehicle mean+2SD; % tubulin-high responders, % at 10 µM; 0.83% of 200,000 active; AID 2205, 2009;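 active = plate Z-score above 3 for both tubulin-high and condensed-nucleus cell shares, with cell loss under 80%, at 10 µM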;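 note: anti alpha tubulin signal scored within the nucleus-defined area of each cell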
IEC-6 cytotox: cytotoxicity in IEC-6 intestinal epithelial cells, primary screen, cytotoxicity control for KLF5 inhibitor project, cell-based, luminescence; inhibition, % at 5 µM; 0.78% of 290,000 active; IEC-6 cytotoxicity, luminescence viability
APP transl inh: inhibitors of APP translation via 5'UTR reporter, primary screen, APP 5'UTR luciferase, SH-SY5Y cells. SH-SY5Y APP 5'UTR-luciferase reporter, luminescence. inhibition, % at 2 µM. 0.82% of 190,000 active. AID 1285, 2008;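 active = inhibition above a set limit, derived from the sample mean plus 3 SD, cut at about 45% in these data; inconclusive = one replicate passes the limit while the other fails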
Ba/F3 V617F tox: reduced viability of JAK2V617F-dependent Ba/F3 cells, primary screen, JAK2V617F inhibitor project, cell-based, Ba/F3 EpoR-JAK2V617F, luminescence | 1.1% of 220,000 active | AID 1446, 2008 | inhibition, % at 5.6 µM | ATP luminescence;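 active = inhibition above the campaign mean plus 3 SD over all tested compounds, cut at about 24% in these data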;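 note: cytokine-independent growth of Ba/F3 cells driven by EpoR plus mutant JAK2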
BaF3 parental: parental Ba/F3 cell viability inhibition, counter-screen for JAK2V617F inhibitor project, murine pro-B, CellTiter-Glo luminescence. 1.1% of 220,000 active. inhibition, % at 5.6 µM. CellTiter-Glo ATP luminescence;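 active = inhibition above a per-campaign cutoff, the mean inhibition of all tested compounds plus 3 SD, cut at about 27% in these data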
bCat nuc transl: modulators of beta-catenin nuclear translocation, primary screen, imaging, HeLa cells, immunofluorescence, high-content; nuclear translocation activity, % at 5 µM; 0.3% of 190,000 active;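 active = nuclear translocation activity above 50% at 5 µM, with a well cell count of 50 or more; inconclusive = wells under 50 cells across six images, flagged as toxic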;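 note: per-cell ratio of nuclear to cytoplasmic median beta-catenin stain intensity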
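Technique: fluorescence imaging of beta-catenin antibody stain plus DAPI / Material: human HeLa cell line / Incubation: compound treatment 24 h, 37°C, 5% CO2 / Read-out basis: % activation of per-cell nuclear versus cytoplasmic median beta-catenin signal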
IEC-6 cytotox cf: cytotoxic compounds in IEC-6 epithelial cells, confirmation, cytotoxicity control, cell-based, luminescence; IEC-6 rat intestinal epithelial viability; 63% of 1,900 active; shares compounds with IEC-6 cytotox; inhibition, % at 5 µM; AID 1907, 2009
Large screens that a line does not name were inactive (follow-up assays come after a bar, where shown). Rows were chosen to be rich in hits. Some 2.2% of all compounds tested hit in one or more screens of this group. Cut-off read from the data, not from the text of the source, unless noted: active = inhibition above about 22%; inactive = the rest.

CCC(C)C(=O)N[C@@H](c1ccccc1)[C@@H](O)C(=O)O[C@H]1C[C@@]2(O)[C@@H](OC(=O)c3ccccc3)C3[C@](C)(C(=O)[C@H](OC(C)=O)C(=C1C)C2(C)C)[C@@H](O)C[C@H]1OC[C@@]31OC(C)=O (some centres undefined)	IEC-6 cytotox 92 (no result: MT stabilize HCS, APP transl inh, Ba/F3 V617F tox, BaF3 parental, bCat nuc transl) | IEC-6 cytotox cf 81
OC(c1ccc(F)cc1)C(c1ccccc1)N1CCOCC1 (centres undefined)	none
CCCN1CCC2(CC1)NC(CO)(CO)CO2	none (no result: bCat nuc transl)
CC1CCN(C(=O)C(C)Cl)CC1 (centres undefined)	none
Cc1ccccc1-n1c(/C=C/c2ccccn2)nc2ccccc2c1=O	none (no result: MT stabilize HCS, APP transl inh)
Cc1c2ccncc2c(C)c2c1[nH]c1ccccc12	IEC-6 cytotox 49, APP transl inh 67, Ba/F3 V617F tox 84, BaF3 parental 74 | IEC-6 cytotox cf 49
CCOC(=O)N(CC)c1ccc(C(O)(C(=O)OC)C(F)(F)F)cc1 (centres undefined)	none
c1ccc(-c2cc(-c3ccccc3)[n+](-c3ccccc3)c(-c3ccccc3)c2)cc1	IEC-6 cytotox 47, Ba/F3 V617F tox 99, BaF3 parental 97 (no result: MT stabilize HCS, APP transl inh) | IEC-6 cytotox cf 47
CCCCCC(=O)N[C@@H](c1ccccc1)[C@@H](O)C(=O)O[C@H]1C[C@@]2(O)[C@@H](OC(=O)c3ccccc3)C3[C@](C)(C(=O)[C@H](O)C(=C1C)C2(C)C)[C@@H](OC1OCC(O)C(O)C1O)C[C@H]1OC[C@@]31OC(C)=O (some centres undefined)	IEC-6 cytotox 68 (no result: MT stabilize HCS, APP transl inh, Ba/F3 V617F tox, BaF3 parental, bCat nuc transl) | IEC-6 cytotox cf 54
O=C1Nc2cc(C(=O)N3CCC4(CC3)OCCO4)ccc2S/C1=C\c1ccccc1	none (no result: MT stabilize HCS, APP transl inh, Ba/F3 V617F tox, BaF3 parental, bCat nuc transl)
C=CCn1c(O)c(/C(CC)=N/NC(=S)Nc2ccccc2)c(=O)[nH]c1=O	none (no result: MT stabilize HCS, APP transl inh)
CC(C)CC(NC(=O)CCCNC(=O)CCC(=O)OC1O[C@H]2OC3(C)CC[C@H]4[C@H](C)CCC(C1C)C24OO3)C(=O)O (some centres undefined)	IEC-6 cytotox 30 (no result: MT stabilize HCS, APP transl inh, Ba/F3 V617F tox, BaF3 parental, bCat nuc transl) | IEC-6 cytotox cf 23
CC(=O)O[C@@]12CO[C@@H]1C[C@@H](O)[C@@]1(C)C(=O)[C@H](O)C3=C(C)[C@@H](OC(=O)[C@H](O)[C@@H](NC(=O)c4ccccc4)c4ccccc4)C[C@@](O)([C@@H](OC(=O)c4ccccc4)C12)C3(C)C (some centres undefined)	IEC-6 cytotox 90 (no result: MT stabilize HCS, APP transl inh, Ba/F3 V617F tox, BaF3 parental, bCat nuc transl) | IEC-6 cytotox cf 81
CC1C(OC(=O)CCC(=O)NC(C)(C)CO)O[C@H]2OC3(C)CC[C@H]4[C@H](C)CCC1C24OO3 (some centres undefined)	IEC-6 cytotox 33 (no result: MT stabilize HCS, APP transl inh, Ba/F3 V617F tox, BaF3 parental, bCat nuc transl) | IEC-6 cytotox cf inactive
O=C(c1cccc(C(F)(F)F)c1)N1C[C@H]2C[C@@H](C1)c1cccc(=O)n1C2	none (no result: MT stabilize HCS, APP transl inh, Ba/F3 V617F tox, BaF3 parental, bCat nuc transl)
CC(C)(C)c1ccc(S(=O)(=O)N2CC3CC(C2)c2cccc(=O)n2C3)cc1 (centres undefined)	none
CN1C2CCC1/C(=C/c1ccccn1)C(=O)/C2=C\c1ccccn1	IEC-6 cytotox 59, APP transl inh 95, Ba/F3 V617F tox 100, BaF3 parental 103, bCat nuc transl inconclusive | IEC-6 cytotox cf 95
COc1ccc(CCC(=O)NCCc2cnc[nH]2)cc1	none (no result: MT stabilize HCS, APP transl inh, Ba/F3 V617F tox, BaF3 parental, bCat nuc transl)
CC/C=C/CC(=O)N[C@@H](c1ccccc1)[C@@H](O)C(=O)O[C@H]1C[C@@]2(O)[C@@H](OC(=O)c3ccccc3)C3[C@](C)(C(=O)[C@H](OC(C)=O)C(=C1C)C2(C)C)[C@@H](O)C[C@H]1OC[C@@]31OC(C)=O (some centres undefined)	IEC-6 cytotox 92 (no result: MT stabilize HCS, APP transl inh, Ba/F3 V617F tox, BaF3 parental, bCat nuc transl) | IEC-6 cytotox cf 86
C=CCn1c(O)c(C(CC)=NCCN2CCN(C(=S)NC)CC2)c(=O)[nH]c1=O	none (no result: MT stabilize HCS, APP transl inh)
O=[N+]([O-])/C=C1\NCCN1Cc1ccc(Cl)nc1	none
c1ccc2c(c1)[nH]c1cnccc12	none
COc1cc(/C=N/NC(=O)CN2CC(c3ccccc3)CC2=O)ccc1OC(=O)N(C)C (centres undefined)	none (no result: bCat nuc transl)
CC1NCCC2(O)CCCCC12 (centres undefined)	none
C[C@@]1(CO)[C@H](O)CC[C@@]2(C)[C@H]1CC[C@H]1C[C@@H]3C[C@@]12CC[C@]3(O)CO	IEC-6 cytotox 87, APP transl inh 83, Ba/F3 V617F tox 99, BaF3 parental 91 | IEC-6 cytotox cf 80
O=[N+]([O-])NC1=NCCN1Cc1ccc(Cl)nc1	IEC-6 cytotox 48 (no result: MT stabilize HCS, APP transl inh, Ba/F3 V617F tox, BaF3 parental, bCat nuc transl) | IEC-6 cytotox cf inactive
C=CCn1c(O)c(C(C)=NCc2cc(OC)cc(OC)c2)c(=O)[nH]c1=O	IEC-6 cytotox 28, Ba/F3 V617F tox 45, BaF3 parental 28 | IEC-6 cytotox cf 34
Cc1nnc2n1-c1ccc(Cl)cc1C(c1ccccc1)=NC2	none (no result: MT stabilize HCS, APP transl inh)
COc1ccc(C2=CC(c3ccc(OC)c(OC)c3)c3c(c4ccccc4oc3=O)O2)cc1OC (centres undefined)	IEC-6 cytotox 28, bCat nuc transl 100 (no result: MT stabilize HCS, APP transl inh) | IEC-6 cytotox cf inactive
O=[N+]([O-])c1ccc(N2CCNCC2)cc1NCC1CCCO1 (centres undefined)	none
Cc1nc2ccccc2c(=O)n1-c1ccc(Br)cn1	IEC-6 cytotox 22, Ba/F3 V617F tox 25, BaF3 parental 51 (no result: MT stabilize HCS, APP transl inh) | IEC-6 cytotox cf inactive
Cc1ccc(-c2cc(-c3ccc(C)cc3)[n+](C)o2)cc1	IEC-6 cytotox 25, Ba/F3 V617F tox 91, BaF3 parental 73 (no result: bCat nuc transl) | IEC-6 cytotox cf 23
CC(=O)O[C@@]12CO[C@@H]1C[C@H](OC1OCC(O)C(O)C1O)[C@@]1(C)C(=O)[C@H](O)C3=C(C)[C@@H](OC(=O)[C@H](O)[C@@H](NC(=O)c4ccccc4)c4ccccc4)C[C@@](O)([C@@H](OC(=O)c4ccccc4)C12)C3(C)C (some centres undefined)	IEC-6 cytotox 57 (no result: MT stabilize HCS, APP transl inh, Ba/F3 V617F tox, BaF3 parental, bCat nuc transl) | IEC-6 cytotox cf 46
C[C@H]1[C@H](OC(=O)CCC(=O)NCc2ccc(C(=O)O)cc2)O[C@@H]2O[C@@]3(C)CC[C@H]4[C@H](C)CC[C@@H]1C24OO3	IEC-6 cytotox 24 (no result: MT stabilize HCS, APP transl inh, Ba/F3 V617F tox, BaF3 parental, bCat nuc transl) | IEC-6 cytotox cf inactive
C/C=C(\C)C(=O)N[C@@H](c1ccccc1)[C@@H](O)C(=O)O[C@H]1C[C@@]2(O)[C@@H](OC(=O)c3ccccc3)C3[C@](C)(C(=O)[C@H](OC(C)=O)C(=C1C)C2(C)C)[C@H](O)C[C@H]1OC[C@@]31OC(C)=O (some centres undefined)	IEC-6 cytotox 88 (no result: MT stabilize HCS, APP transl inh, Ba/F3 V617F tox, BaF3 parental, bCat nuc transl) | IEC-6 cytotox cf 79

Bioassay records deposited in PubChem by several laboratories.
